For experiment [1], the system named is PTHrP(1-15)-mAb. As to the kind of experiment: Dot blot with PTHrP. Format: binding. The following applies: nitrocellulose, 100, 10 and 1 ng, chemiluminescence. In a few lines:
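The test peptide, PTHrP(1-141), PTHrP(1-37), PTH(1-34) and IL-8 were each spotted at 100, 10 and 1 ng onto nitrocellulose under nondenaturing conditions. Blots were probed with an N-terminal PTHrP(1-15) monoclonal antibody and developed by chemiluminescence.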

The test system of experiment [2] is PTHrP(12-48) polyclonal Ab. In words: Dot blot with PTHrP. Format: binding, chicken. As to conditions: nitrocellulose, nondenaturing, 100, 10 and 1 ng, chemiluminescence. In a few lines:
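The peptide panel (test peptide, PTHrP(1-141), PTHrP(1-37), PTH(1-34), IL-8) was spotted at 100, 10 and 1 ng on nitrocellulose without denaturation. The probe was a chicken polyclonal IgY raised against the KLH-conjugated test peptide, depleted of PTHrP(1-37) by negative selection and affinity-purified on a test-peptide column. Detection was by chemiluminescence.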

Experiment [3] concerns PTHR1 (PTHR1-expressing SaOS2 cells). As to conditions: cited from earlier work.
The test system of experiment [4] is human OCLs and their precursors (PBMCs). As to the kind of experiment: Internalization assay in human osteoclasts and precursors. Format: cell-based. In a few lines:
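Thawed human PBMCs were seeded at 500,000 cells/well on chamber slides in alpha-MEM + 10% FBS with mCSF (25 ng/mL) ± RANKL (50 ng/mL) at 37°C, 5% CO₂. On day 7, test peptide (100 nM) was added with serum for 15, 30, 60 or 90 min. Cells were fixed in 4% paraformaldehyde (4°C, 15 min), permeabilised with 0.02% Triton X-100 and blocked with BlokHen 1:10. They were stained with chicken anti-test-peptide antibody plus DAPI, with a no-primary control, and imaged by fluorescence or confocal microscopy.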

Experiment [5] relates to PTHR1 (PTHR1-expressing SaOS2 cells). In words: Competitive cAMP ELISA in SaOS2 cells. It is filed as cell-based, human. The following applies: PTH(1-34) 1 and 10 nM, 10 min, IBMX pretreatment, representative of three independent experiments. In a few lines: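 SaOS2 cells were grown in RPMI 1640 with 10% FBS and antibiotics at 37°C and 5% CO₂, with medium changed every 3 days. Confluent cultures were serum-starved for 6 h, pretreated with IBMX for 15 min, then exposed to ligand for 10 min. Cells were lysed, and cAMP was quantified by a competitive ELISA kit following the manufacturer's protocol.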
In general terms: In an ELISA, binding on a coated surface is turned into a signal by an enzyme label.

Experiment [6] relates to cells (PTHR1-dependent). The following applies: cited from earlier work.
The test system of experiment [7] is mesenchymal lineage cells. As to the kind of experiment: Effect on mesenchymal lineage cells. The following applies: in vitro or in vivo; data not shown. Format: cell-based.
Experiment [8] relates to PTHR1 (SaOS2 or any other PTHR1-expressing cell). As to the kind of experiment: PTHR1 antagonism of PTHrP. It is filed as cell-based, human. The following applies: data not shown.
Experiment [9] concerns human OCL precursors and differentiated OCLs (PBMCs). As to the kind of experiment: Cleaved caspase 3. Format: cell-based. As to conditions: for total cells positive for cleaved caspase-3, controls day 0: OCL precursors, vehicle or mCSF without or with RANKL on day 0, 24 h. In a few lines:
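Frozen human PBMCs were thawed at 37°C and seeded at 500,000 cells/well on chamber slides in alpha-MEM + 10% FBS with mCSF (25 ng/mL) ± RANKL (50 ng/mL) at 37°C, 5% CO₂. Cells were treated 24 h with test peptide (50 nM) or TNFα (200 ng/mL) on day 0 or day 7. They were then fixed, permeabilised and stained with anti-cleaved caspase 3 (Asp175) at 1:400 plus a 1 h secondary, with DAPI nuclei. Positive cells were counted by fluorescence or confocal microscopy.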

Experiment [10] concerns other resident bone and bone marrow cells. In words: Uptake in other resident bone and bone marrow cells. As to conditions: in vitro or in vivo; data not shown. It is filed as cell-based.
The subject of experiment [11] is PTHrP(12-48) Ab. In words: Western blot with PTHrP. Format: binding, chicken. As to conditions: SDS-PAGE (12%) immunoblot; PTHrP(12-48) 1 mM, 100 µM, 10 µM; two independent series of experiments. In a few lines:
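Peptides and IL-8 were run on 12% SDS-PAGE and transferred to nitrocellulose. Blots were blocked for 30 min in BlokHen (1:10 in water), then washed in PBS with 0.05% Tween-20. They were probed with chicken polyclonal IgY (raised against KLH-conjugated PTHrP(12-48) and PEG-precipitated from egg yolk) or a PTHrP(1-15) monoclonal, then a secondary antibody. Detection was by chemiluminescence. Blots were stripped for 30 min at RT and reprobed for IL-8.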

Experiment [12] deals with human OCL precursors / OCLs (PBMCs). In words: Osteoclastogenesis, TRAP+ MNC count. Format: cell-based. As to conditions: RANKL 50 ng/mL + mCSF 25 ng/mL versus mCSF; day 10; Fig. 3A, p < 0.001.

Entries after “also recorded” stand apart in the source; their conditions may differ. Some results are limits rather than exact numbers.

These results are taken from article PMC5518789 (Journal of bone and mineral research : the official journal …, 2017).

Regarding “PTHrP(1-141): full-length recombinant PTHrP, gift of Dr. T.J. Martin”, in experiment [1], the “recognition by PTHrP(1-15) mAb” value was “recognized an antigen present in full-length PTHrP(1-141)”. In addition, in [2], the “recognition by PTHrP(12-48) Ab” value is listed as “but not PTHrP(1-141)”.

As for “PTHrP(1-37): N-terminal peptide used in dot blots and ELISA”, the “recognition by PTHrP(1-15) mAb” value in [1] is recorded as “recognized an antigen present in full-length PTHrP(1-141) as well as PTHrP(1-37)”.

As for “PTHrP(1-36): PTHR1 ligand to which SaOS2 cells respond [reference compound]”, the “SaOS2 response / activation of Gαs” value in [3] (SaOS2 cells, 36 (response), 42 (Gαs)) was “trigger the activation of Gαs”. Also, the “internalization into day 7 cells” value in experiment [4] (PTHrP(1-36), similar treatment (Supplemental Fig. 2)) is recorded as “no internalization”.

For “PTH(1-34): activates cAMP production via PTHR1, used as a positive control (SVSEIQLMHNLGKHLNSMERVEWLRKKLQDVHNF; Parathyroid hormone; UniProt P01270 32-65, looked up, fragment)”, the “activation of cAMP production via PTHR1 (literature)” value in experiment [3] (50 nM) was “activates cAMP production via PTHR1”. Besides, in experiment [5], the “cAMP production (positive control)” value is recorded as “stimulated cAMP production; also recorded: stimulated the expected increase in cAMP”.

Take “PTHrP(94-108): PTHrP fragment shown to translocate into cells (PGKRKEQEKKKRRTR; Parathyroid hormone-related protein; UniProt P12272 130-144, looked up, fragment)”: the translocation into cells entry in experiment [6] is reported as “translocate into cells in a PTHR1-dependent fashion”.

“PTHrP(67-93): PTHrP fragment shown to translocate into cells (YLTQETNKVETYKEQPLKTPGKKKKGK; Parathyroid hormone-related protein; UniProt P12272 103-129, looked up, fragment)”: the translocation into cells entry in [6] is recorded as “translocate into cells in a PTHR1-dependent fashion”.

Take “IL-8: interleukin 8, control in dot blots”: the “recognition by PTHrP(1-15) mAb” value in experiment [1] is recorded as “not recognized by either PTHrP Ab”. Further, in experiment [2], the “recognition by PTHrP(12-48) Ab” value is “not recognized by either PTHrP Ab”.

Consider “PTHrP(12-48): unique peptide fragment of parathyroid hormone-related protein (PTHrP); New England Peptides Inc. (GKSIQDLRRRFFLHHLIAEIHTAEIRATSEVSPNSKP; Parathyroid hormone-related protein; UniProt P12272 48-84, looked up, fragment)”, for which the “effect on mesenchymal lineage cells” value in [7] was “unable to show an effect of PTHrP(12-48) on mesenchymal lineage cells”. Besides, the “antagonist or partial antagonist action at PTHR1” value in [8] (SaOS2 or any other PTHR1-expressing cell) is “unable to show any significant antagonist or partial antagonist actions”. Besides, the “antagonism of PTHrP(1-36) agonist activity at PTHR1” value in experiment [8] is recorded as “nor does PTHrP(12-48) antagonize agonist activity of PTHrP(1-36) at the PTHR1”. The “recognition by PTHrP(1-15) mAb” value in experiment [1] was “but not PTHrP(12-48)”. Further, the “cleaved caspase 3-positive cells, day 7” value in experiment [9] (50 nM, 24 h, cells cultured for 7 days, Fig. 4C, D, p < 0.05) is listed as “significantly increased the number of cleaved caspase 3-positive cells”. In addition, in [9] (PTHrP(12-48) 50 nM versus TNFα 200 ng/ml, 24 h), the “cleaved caspase 3 increase compared with TNFα” value was “comparable to the effects observed following treatment with TNFα”. Moreover, the “uptake in other resident bone and bone marrow cells” value in [10] was “unable to show an effect of PTHrP(12-48) on mesenchymal lineage cells or observe any apparent uptake in other resident bone and bone marrow cells”. Moreover, the “time to internalization into primary human OCLs and their precursors” value in [4] (100 nM, day 7 cells, immunofluorescence) was no more than 60 min. Besides, in experiment [4] (100 nM, in presence of serum, day 7 cells, mCSF (25 ng/mL)+RANKL (50 ng/mL), 15, 30, 60 and 90 min, immunofluorescence, three independent experiments), the “internalization into OCLs” value is on record as “observed in OCLs 60 min after the addition”. Besides, the “internalization into mononuclear cells (precursors)” value in [4] (100 nM, mCSF alone, Fig. 2H panel iv, immunofluorescence) was “observed in mononuclear cells cultured in the presence of mCSF alone”. In experiment [11], the “recognition by PTHrP(12-48) Ab” value was “specifically recognized the 4-kDa PTHrP(12-48); also recorded: specifically recognized by PTHrP(12-48) Ab”.

B1: mCSF: culture factor for osteoclast precursors, R&D Systems (protein, UniProt P07141 33-552, looked up)
Macrophage colony-stimulating …: KEVSEHCSHMIGNGHLKVLQQLIDSQMETSCQIAFEFVDQEQLDDPVCYLKKAFFLVQDIIDETMRFKDNTPNANATERLQELSNNLNSCFTKDYEEQNKACVRTFHETPLQLLEKIKNFFNETKNLLEKDWNIFTKNCNNSFAKCSSRDVVTKPDCNCLYPKATPSSDPASASPHQPPAPSMAPLAGLAWDDSQRTEGSSLLPSELPLRIEDPGSAKQRPPRSTCQTLESTEQPNHGDRLTEDSQPHPSAGGPVPGVEDILESSLGTNWVLEEASGEASEGFLTQEAKFSPSTPVGGSIQAETDRPRALSASPFPKSTEDQKPVDITDRPLTEVNPMRPIGQTQNNTPEKTDGTSTLREDHQEPGSPHIATPNPQRVSNSATPVAQLLLPKSHSWGIVLPLGELEGKRSTRDRRSPAELEGGSASEGAARPVARFNSIPLTDTGHVEQHEGSSDPQIPESVFHLLVPGIILVLLTVGGLLFYKWKWRSHRDPQTLDSSVGRPEDSSLTQDEDRQVELPV
Take B1: the “total cells positive for cleaved caspase-3, controls day 0” value in experiment [9] is recorded as “less than 25%”.

B2: RANKL: receptor activator of NF-κB ligand, R&D Systems (protein, UniProt O14788 140-317, looked up)
Tumor necrosis factor ligand …: IRAEKAMVDGSWLDLAKRSKLEAQPFAHLTINATDIPSGSHKVSLSSWYHDRGWAKISNMTFSNGKLIVNQDGFYYLYANICFRHHETSGDLATEYLQLMVYVTKTSIKIPSSHTLMKGGSTKYWSGNSEFHFYSINVGGFFKLRSGEEISIEVSNPSLLDPDQDATYFGAFKVRDID
Consider B2, for which the “total cells positive for cleaved caspase-3, controls day 0” value in experiment [9] is “less than 25%”. The “number of TRAP+ MNCs, effect of RANKL” value in [12] was “significantly increased the number of TRAP+ MNCs”.
